7 compounds from ChEMBL document CHEMBL1122338, “Mutagenicity and chemistry of N-nitroso-N-(p-substituted-benzyl)methylamines” (1983) can be followed below.

Several values for one entry are separate records, joined by “and”; a condition that tells them apart may be missing. Identical values can stand only once.

In assay [1] the test system is S9. The assay can be described thus: Activity expressed as no. of revertants per plate in strain TA1535 with and without hamster S9 cells (3 mg/plate) at the dose of 25 ug. The format is functional, Cricetulus griseus.
For assay [2], the system named is S9. Kind of assay: (§1) Activity expressed as no. of revertants per plate in strain TA1535 with and without hamster S9 cells (3 mg/plate) at the dose of 2.5 ug. The assay is classed as functional, Cricetulus griseus.
Assay [3] deals with S9. The assay can be described thus: (§2) Activity expressed as no. of revertants per plate in strain TA1535 with and without hamster S9 cells (3 mg/plate) at the dose of 5 ug. The assay is classed as functional, Cricetulus griseus.
Assay [4] relates to S9. The assay can be described thus: (§3) Activity expressed as no. of revertants per plate in strain TA1535 with and without hamster S9 cells (3 mg/plate) at the dose of 1 ug. The assay is classed as functional, Cricetulus griseus.
The subject of assay [5] is S9. Kind of assay: (§4) Activity expressed as no. of revertants per plate in strain TA1535 with hamster S9 cells (3 mg/plate). The format is functional, Cricetulus griseus.
Assay [6] deals with S9. Kind of assay: (§5) Activity expressed as no. of revertants per plate in strain TA1535 with and without hamster S9 cells (3 mg/plate) at the dose of 10 ug. The format is functional, Cricetulus griseus.
Assay [7] deals with S9. The assay can be described thus: (§6) Activity expressed as no. of revertants per plate in strain TA1535 with and without hamster S9 cells (3 mg/plate) at the dose of 250 ug. The assay is classed as functional, Cricetulus griseus.
Assay [8] has as its system S9. Kind of assay: Activity expressed as no. of revertants per plate in strain TA1535 with and without hamster S9 cells (3 mg/plate) at the dose of 1000 ug. The assay is classed as functional, Cricetulus griseus.
In assay [9] the test system is S9. Kind of assay: (§7) Activity expressed as no. of revertants per plate in strain TA1535 with and without hamster S9 cells (3 mg/plate) at the dose of 500 ug. The format is functional, Cricetulus griseus.
For assay [10], the system named is S9. Kind of assay: Activity expressed as no. of revertants per plate in strain TA1535 with and without hamster S9 cells (3 mg/plate) at the dose of 100 ug. The assay is classed as functional, Cricetulus griseus.
Assay [11] has as its system Salmonella typhimurium. Kind of assay: Activity expressed as no. of revertants per plate in Salmonella Typhimurium TA1535 with and without hamster S9 cells (3 mg/plate) at the dose of 50 ug. The assay is classed as functional, Salmonella enterica subsp. enterica serovar Typhimurium.
The subject of assay [12] is S9. The assay can be described thus: Activity expressed as no. of revertants per plate in strain TA1535 without hamster S9 cells (3 mg/plate) at the dose of 250 ug. The format is functional, Cricetulus griseus. The gist of the method:
(§8)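 Ames plate incorporation test in Salmonella TA1535 (base-pair substitution detector), with or without Aroclor 1254-induced hamster S9 mix (3 mg/plate). Doses span a 10-point range of 1–1000 μg/plate. At least two independent dose-response studies, each on duplicate plates; mean revertants per plate reported. Counts are significant when above twice the historical or twice the current control mean, whichever is greater.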

Assay [13] has as its system S9. Kind of assay: Activity expressed as no. of revertants per plate in strain TA1535 without hamster S9 cells (3 mg/plate) at the dose of 50 ug. The format is functional, Cricetulus griseus. The gist of the method: as §8
The subject of assay [14] is S9. The assay is described as §6. The format is functional, Cricetulus griseus. The gist of the method: as §8
This is another data set of the same source.

Assay [15] deals with S9. Described as §2. The format is functional, Cricetulus griseus. The gist of the method:
as §8
This is another data set of the same source.

Assay [16] has as its system S9. Described as §4. The format is functional, Cricetulus griseus. The gist of the method: as §8
The source holds these as a separate data set.

The test system of assay [17] is S9. The description is as §7. The assay is classed as functional, Cricetulus griseus. The gist of the method:
as §8
The source holds these as a separate data set.

Assay [18] concerns S9. The description is as §3. The format is functional, Cricetulus griseus. The gist of the method: as §8
This is another data set of the same source.

Assay [19] deals with S9. The assay is described as §1. The assay is classed as functional, Cricetulus griseus. The gist of the method:
as §8
This is another data set of the same source.

Assay [20] concerns S9. Described as §5. The format is functional, Cricetulus griseus. The gist of the method:
as §8
The source holds these as a separate data set.

Assay [21] has as its system S9. Described as §7. The assay is classed as functional, Salmonella enterica subsp. enterica serovar Typhimurium. The gist of the method: as §8

With `CN(Cc1ccc(C#N)cc1)N=O`, the Activity is 29 and 45 in assay [1]; 26 and 19 in [2]; 29 in assay [3]; 25 and 14 in assay [4]; 21 and 13 in assay [5]; 23 and 32 in [6].

With `CN(Cc1ccc([N+](=O)[O-])cc1)N=O`, the Activity is 13 and 27 in assay [1]; 18 and 15 in assay [2]; 14 and 11 in assay [3]; 17 and 11 in assay [4]; 13 and 9 in [5]; 10 and 12 in assay [6].

`CN(Cc1ccc(C(=O)O)cc1)N=O`: the Activity in [7] was 15 and 7; in assay [8] it was 14 and 9; in [1], 6 and 4; in assay [2], 12 and 6; in assay [3], 13 and 6; in [9], 10 and 8. In addition, the Activity in assay [4] is 12 and 8; in assay [5], 11 and 6; in assay [10], 13 and 10; in assay [11], 8 and 5 and 10 and 7.

In the case of `CN(Cc1ccccc1)N=O`, the Activity in [7] was 23 and 58; in [1] it was 18 and 24; in [2] it was 18 and 24; in [3], 15 and 24; in [4], 14 and 21; in assay [5], 14 and 20. Further, the Activity was 17 and 44 in assay [10]; 12 in assay [6].

`COc1ccc(CN(C)N=O)cc1`: the Activity in assay [7] was 56; in assay [1], 18 and 17; in assay [2] it was 21 and 19; in assay [12] it was 20; in assay [3], 15 and 10; in [4], 10 and 13. Besides, the Activity in assay [5] is 11 and 8; in [10] it was 15 and 44; in [6], 24 and 14; in assay [13], 19; in assay [11], 11 and 26.

For the compound `CN(Cc1ccc(F)cc1)N=O`, the Activity in [7] was 39; in assay [8], 16; in [1], 13 and 17; in assay [2], 16 and 7; in assay [3], 12 and 10; in assay [14] it was 17. The Activity was 21 and 50 in assay [9]; 15 and 8 in assay [4]; 14 and 6 in assay [5]; 13 and 8 in assay [6].

`CN(Cc1ccc(Cl)cc1)N=O`: the Activity in assay [15] was 20 and 17; in assay [16], 19; in assay [17] it was 10; in assay [18] it was 13 and 9; in assay [5], 13; in [19], 18 and 15. Besides, the Activity is 12 and 32 in assay [20]; 913 in assay [21].
